Measurements: the array DNA melting data of Ke et al. (doi:10.1101/2024.01.08.574731)

What was measured:
[1] = folding enthalpy; higher = less favourable; fluorescence melt of hairpins on a sequencing array, two-state fit; details: sodium 0.088 M
Method in brief: (§1)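 Cy3 signals were normalised both to pre-quench Cy3 and to control constructs. They came from library hairpins carrying annealed Cy3 and quencher oligos on a sequenced MiSeq flow cell, imaged in 50 mM Na-HEPES pH 8.0, 25 mM NaCl, in 2.5 °C steps up to 60 °C. Bootstrapped two-state fits gave melting temperature and folding enthalpy, and four replicates were combined by inverse variance. Fitted temperatures were then raised by 9.35 °C to match UV melts.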

[2] = melting temperature; fluorescence melt of hairpins on a sequencing array, two-state fit, raised by 9.35 °C to match UV melts; details: sodium 0.088 M
Method in brief: as §1

Sequence | folding enthalpy [1] | Tm [2]
GCCGTAGGAAACTGTGGC (((..((....))..))) | -11.4 kcal/mol | 43.3 °C
GCCTAGCGAAAGCCAGGC ((((.((....)).)))) | -29.4 kcal/mol | 62.2 °C
GCTCTCGAAAGAGGGAGC ((((((....)))..))) | -21.8 kcal/mol | 45.5 °C
GATCAATGGCTTGATC ((((((....)))))) | -29 kcal/mol | 42.2 °C
GATCATATAAATGATC ((((((....)))))) | -29.9 kcal/mol | 43.7 °C
GTAGCAGGAAACTGCCAC ((.((((....)))).)) | -14.3 kcal/mol | 36.7 °C
GTAATAGGAAACTATTAC (((((((....))))))) | -37.2 kcal/mol | 45.5 °C
GGAAACGAAAGTTCCTCC ((((((....)))..))) | -18.3 kcal/mol | 44.1 °C
GACAGTCCGAAAGGAGTC (((..(((....)))))) | -17 kcal/mol | 30.3 °C
GCGAAACATCGC ((((....)))) | -21.5 kcal/mol | 48.7 °C
GAGAGGGGAAACCTTCTC ((((.((....)).)))) | -27.4 kcal/mol | 40.3 °C
GCGAGGAAACTCGC (((((....))))) | -32.6 kcal/mol | 66.4 °C
GCCGGCGAAAGCCGAGGC ((((((....)))..))) | -13.4 kcal/mol | 63.1 °C
GATCTATCATTAGATC ((((((....)))))) | -28.2 kcal/mol | 42.1 °C
GGATACGAAAGTAGATCC ((((((....)))..))) | -17.9 kcal/mol | 34.7 °C
GTTATCGGAAACGATAAC (((((((....))))))) | -46.2 kcal/mol | 57 °C
GCCCAGCGAAAGCGGCGC ((.(.((....)).).)) | -17 kcal/mol | 64.5 °C
GGGTTGCGAAAGCACCC (((.(((....)))))) | -23.7 kcal/mol | 62.9 °C
GATCTAGTCCTAGATC ((((((....)))))) | -31.9 kcal/mol | 47.4 °C
GATCTGTTGCAGATC ((((((...)))))) | -36.5 kcal/mol | 48.7 °C
GTCTTCGAAAGAAGAGAC ((((((....)))..))) | -16.7 kcal/mol | 36.5 °C
GCTTTCGAAAGAAAGC ((((((....)))))) | -42.3 kcal/mol | 65.1 °C
GTGATAGGAAACCATCAC (((((.(....).))))) | -34.9 kcal/mol | 39.3 °C
GCAAATGGAAACATTTGC (((((((....))))))) | -40.9 kcal/mol | 61.8 °C

Sequence | folding enthalpy [1] | Tm [2]
GGCCTCGAAAGAGGAGCC ((((((....)))..))) | -14.5 kcal/mol | 47.2 °C
GCTATCGAAAGATGAAGC ((((((....)))..))) | -16.2 kcal/mol | 32.8 °C
GGACCGGGAAACCGGTTC (.(((((....))))).) | -22.3 kcal/mol | 59 °C
GCAGACGAAAGTCATGC ((((((....))).))) | -24.1 kcal/mol | 51 °C
GTTGCTGGAAACAACAAC ((((.((....)).)))) | -29.2 kcal/mol | 38.8 °C
GGAGTCGGAAACGGTTCC (((..((....))..))) | -27.1 kcal/mol | 34.6 °C
GCACCTGGAAACGGGTGC (((((.(....).))))) | -48 kcal/mol | 60.9 °C
GATCAATACGTTGATC ((((((....)))))) | -37.9 kcal/mol | 48 °C
GATCCGATACGGATC ((((((...)))))) | -32.7 kcal/mol | 59.6 °C
GCAACCCCGAAAGGGTGC (((..(((....)))))) | -19.2 kcal/mol | 55.8 °C
GATCCTGTAAAGGATC ((((((....)))))) | -39.6 kcal/mol | 60.5 °C
GCTCAGAAATGAGC (((((....))))) | -26.8 kcal/mol | 55.4 °C
GGGTTTGGAAACAAATCC ((.((((....)))).)) | -39.6 kcal/mol | 47.4 °C
GCAAAGCGAAAGCTTAGC ((.((((....)))).)) | -19 kcal/mol | 57.2 °C
GCCGTGCGAAAGCTAGGC (((..((....))..))) | -32 kcal/mol | 66.9 °C
GATCAAGATATTGATC ((((((....)))))) | -34.7 kcal/mol | 48.5 °C
GCCTAGCGAAAGCCTGGC (((..((....))..))) | -19.6 kcal/mol | 52.1 °C
GATCCTGTGCAGGATC ((((((....)))))) | -43.2 kcal/mol | 55 °C
GATCGCTAGAGCGATC ((((((....)))))) | -34.2 kcal/mol | 67.6 °C
GATCGCTTATGCGATC ((((((....)))))) | -33.8 kcal/mol | 68.1 °C
GCCGGGCGAAAGCGCAGC ((.(.((....)).).)) | -13.2 kcal/mol | 43.3 °C
GCGAAGATTCGC ((((....)))) | -21.8 kcal/mol | 49 °C
GTCACCGAAAGGTCCGAC ((((((....)))..))) | -11.2 kcal/mol | 31.1 °C
GATCCCGTTCGGGATC ((((((....)))))) | -43.2 kcal/mol | 67.8 °C

Sequence | folding enthalpy [1] | Tm [2]
CTCAGGAAACTGAG (((((....))))) | -22.6 kcal/mol | 46.3 °C
GTAGCTGGAAACGGCTAC (((((.(....).))))) | -40.8 kcal/mol | 52.5 °C
GATCGGACCGCCGATC ((((((....)))))) | -39.9 kcal/mol | 54.6 °C
GCGGTTCGAAAGAATCGC (((.(((....))).))) | -43.4 kcal/mol | 66.4 °C
GCTTTGAAAAAAGC (((((....))))) | -21.3 kcal/mol | 47.4 °C
GTAGCTGGAAACAGTTGC (.(.(((....))).).) | -14.5 kcal/mol | 30.8 °C
GGCCGTCCGAAAGGAGCC (((..(((....)))))) | -15.8 kcal/mol | 43.4 °C
GCACATCGAAAGATATGC (((.(((....))).))) | -30.2 kcal/mol | 42.9 °C
GCGGTGTGCCGC ((((....)))) | -19.1 kcal/mol | 67.6 °C
GAATCCGAAAGGAACTTC ((((((....)))..))) | -13.1 kcal/mol | 33.1 °C
GATCGTAGTAACGATC ((((((....)))))) | -41.5 kcal/mol | 55.7 °C
GTCACCGAAAGGTATGAC ((((((....)))..))) | -20.2 kcal/mol | 40.1 °C
GCAACTCGAAAGAGTGC (((.(((....)))))) | -33.5 kcal/mol | 55.8 °C
GACCGGGGAAACCCGATC ((.((((....)))).)) | -19.9 kcal/mol | 44 °C
GCTAAGCGAAAGCTCCGC ((..(((....)))..)) | -10.6 kcal/mol | 26.9 °C
GTTCTGGGAAACTAGGAC ((.((.(....).)).)) | -9.14 kcal/mol | 28.8 °C
GGTTGTGGAAACATAACC ((((.((....)).)))) | -37 kcal/mol | 45.9 °C
GCAAGAACGAAAGTTTGC (((..(((....)))))) | -22.5 kcal/mol | 42.7 °C
GCTGAGGGAAACCCCAGC ((((.((....)).)))) | -33.3 kcal/mol | 51.4 °C
GCTGTCGGAAACGACAAC (.(((((....))))).) | -12.9 kcal/mol | 40.9 °C
GCTGCCGAAAGGCCAAGC ((((((....)))..))) | -15.5 kcal/mol | 46.3 °C
GGTACGAAAGTACC (((((....))))) | -30.4 kcal/mol | 65.8 °C
GGAGACGAAAGTCGCTCC ((((((....)))..))) | -13 kcal/mol | 42.4 °C
GCGGAGCGAAAGCTAGGC ((..(((....)))..)) | -9.5 kcal/mol | 41.9 °C

Sequence | folding enthalpy [1] | Tm [2]
TGGATGAAAATCCA (((((....))))) | -17.8 kcal/mol | 46.1 °C
GCTGCCCCGAAAGGGAGC (((..(((....)))))) | -13.3 kcal/mol | 55.2 °C
GCTGACGAAAGTCGCAGC ((((((....)))..))) | -16.7 kcal/mol | 49.5 °C
GCTGGGCGAAAGCCTCGC ((..(((....)))..)) | -14.9 kcal/mol | 44.6 °C
CGGTCGGAAACGATCCCG ((((((....)))..))) | -17.9 kcal/mol | 34.9 °C
GAACAAGAAATTGTTC ((((((....)))))) | -26.4 kcal/mol | 45.1 °C
GGATATGCGAAAGCATCC (((..(((....)))))) | -12.2 kcal/mol | 36.5 °C
GAGCACGAAAGTGCCCTC ((((((....)))..))) | -9.48 kcal/mol | 44.3 °C
GAGGAAGGAAACTTCTTC ((.((((....)))).)) | -16.7 kcal/mol | 33.9 °C
GTGTATCCGAAAGGACAC (((..(((....)))))) | -21.6 kcal/mol | 42.2 °C
GTGACAACGAAAGTTCAC (((..(((....)))))) | -11.1 kcal/mol | 34.8 °C
GCACGGCGAAAGCTCTGC (((..((....))..))) | -21.1 kcal/mol | 37.4 °C
GCTTGGTCGAAAGACAGC (((..(((....)))))) | -14.8 kcal/mol | 43.2 °C
CGCGGAATAATCCGCG ((((((....)))))) | -34.7 kcal/mol | 67.7 °C
GAGTAAGGAAACTCACTC ((((.((....)).)))) | -14.8 kcal/mol | 24.8 °C
GATCGAGTTTTCGATC ((((((....)))))) | -41.8 kcal/mol | 54.2 °C
GAGAAGGGAAACCCTCTC ((((.((....)).)))) | -22.8 kcal/mol | 35.6 °C
GGTACCCGAAAGGGACC (((.(((....)))))) | -25.9 kcal/mol | 54.5 °C
GCTGAAGGAAACTTCAGC (((((((....))))))) | -41.1 kcal/mol | 62.4 °C
GCAACGCGAAAGCCGTGC (((..((....))..))) | -14.8 kcal/mol | 49 °C
GCGGCGCGAAAGCTGCGC (((..((....))..))) | -26.1 kcal/mol | 63.3 °C
